Experimental data: ChEMBL document CHEMBL1143259, “Synthesis and antiplasmodial activity of new 4-aryl-2-trichloromethylquinazolines” (Bioorg Med Chem Lett, 2008)

Key:
[1] = tested on: Plasmodium falciparum; experiment: Antiplasmodial activity against chloroquinone-resistant Plasmodium falciparum W2; format: functional, organism-based
[2] = tested on: Plasmodium falciparum; experiment: Antiplasmodial activity against chloroquinone-sensitive Plasmodium falciparum 3D7; format: functional, organism-based
[3] = tested on: HepG2; experiment: Cytotoxicity against human HepG2 cells by MTT assay; format: cell-based
Summary of the method: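 HepG2 cells were seeded at 5 × 10³ cells/well in RPMI and pre-incubated for 24 h. Compound was added at various concentrations and incubated for 72 h. MTT (5 mg/mL in PBS) was then added in serum-free medium for 2 h at 37 °C in 6% CO₂. Formazan was dissolved in DMSO and A570 read against a 630 nm reference. Viability was expressed as % of untreated control, and the 50% cytotoxic concentration taken from the dose–response curve. Values are the mean of three independent experiments.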

[4] = (§1) Cytotoxicity against human THP1 cells by MTT assay; format: cell-based, THP-1; settings: human, THP-1 cells; read-out: LC50 (the source's name)
Summary of the method: (§2)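 Cells seeded at 5 × 10³/well in RPMI and pre-incubated 24 h, then exposed to a range of compound concentrations for 72 h. MTT was added in serum-free medium for 2 h at 37 °C, and the formazan was dissolved in DMSO. Absorbance was read at 570 nm against a 630 nm reference. Viability was taken as % of untreated control, and IC50 came from the dose–response curve (mean of three independent experiments).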

[5] = tested on: THP-1; experiment: as §1; format: cell-based; settings: Homo sapiens, THP-1; summary of the method: as §2
[6] = Selectivity index, ratio of IC50 for human HepG2 cells to IC50 for Plasmodium falciparum W2; format: functional
Summary of the method: (§3)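 SI = human-cell IC50 divided by P. falciparum W2 IC50. Each IC50 is the mean of three independent experiments.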

[7] = Selectivity index, ratio of IC50 for human THP1 cells to IC50 for Plasmodium falciparum W2; format: functional, THP-1; summary of the method: as §3

Row | Compound | IC50 [1] [µM] | IC50 [2] [µM] | IC50 [3] [µM] | CC50 [4] [µM] | IC50 [5] [µM] | Ratio IC50 [6] | Ratio IC50 [7]
1 | COc1cc(-c2nc(C(Cl)(Cl)Cl)nc3ccccc23)cc(OC)c1OC | 28.9 | 23.3 | > 125 | > 250 | > 250 | >4.3 | >8.7
2 | CCN(CC)CCCC(C)Nc1ccnc2cc(Cl)ccc12 (centres undefined) [CHLOROQUINE] |  |  | 30 |  |  |  | 
3 | Cc1nc(-c2ccccc2)c2ccccc2n1 | 62.4 | > 125 | > 125 | > 500 | 125 | >2 | 2
4 | C/N=C(\NC)c1nc(-c2ccccc2)c2ccccc2n1.Cl | > 100 | > 100 | > 125 | > 500 | > 500 | < 1.25 | 5
5 | ClC(Cl)(Cl)c1nc(-c2ccco2)c2ccccc2n1 | 20.2 | 30 | > 125 | > 500 | 61.6 | >6.2 | 3.1
6 | Clc1nc(C(Cl)(Cl)Cl)nc2ccccc12 | 54.5 | 73.2 | > 125 | > 500 | > 500 | >2.3 | >9.2
7 | C[C@H]1c2cccc(O)c2C(=O)C2=C(O)[C@]3(O)C(=O)C(C(N)=O)=C(O)[C@@H](N(C)C)[C@@H]3[C@@H](O)[C@@H]21 [DOXYCYCLINE] | 9 |  |  |  |  |  | 
8 | ClC(Cl)(Cl)c1nc(-c2ccc3ccccc3c2)c2ccccc2n1 | 8.1 | 23.3 | > 125 | > 500 | > 500 | >15.4 | >61.7
9 | COc1ccc(-c2nc(C(Cl)(Cl)Cl)nc3ccccc23)cc1 | 10.9 | 25 | 125 | > 250 | 250 | 11.5 | 22.9
10 | Fc1ccc(-c2nc(C(Cl)(Cl)Cl)nc3ccccc23)cc1 | 2.5 | 3 | > 125 | 500 | 125 | >50 | 50
11 | ClC(Cl)(Cl)c1nc(-c2ccccc2)c2ccccc2n1 | 8 | 20.4 | > 125 | > 500 | 125 | >15.6 | 15.6
12 | FC(F)(F)c1cccc(-c2nc(C(Cl)(Cl)Cl)nc3ccccc23)c1 | 40.4 | 36.6 | > 125 | > 500 | 78.6 | >3.1 | 1.9
13 | COc1cccc2c1C(=O)c1c(O)c3c(c(O)c1C2=O)C[C@@](O)(C(=O)CO)C[C@@H]3O[C@H]1C[C@H](N)[C@H](O)[C@H](C)O1 [DOXORUBICIN] |  |  | 0.2 | 2.5 | 0.05 |  | 
14 | Cc1ccc(-c2nc(C(Cl)(Cl)Cl)nc3ccccc23)s1 | 8.7 | 24 | 25 | 125 | 50 | 2.9 | 5.7
15 | Clc1ccc(-c2nc(C(Cl)(Cl)Cl)nc3ccccc23)cc1 | 4.7 | 2.2 | > 125 | > 500 | 73.2 | >26.6 | 15.6
